Measured values published in ChEMBL document CHEMBL1140539, “Modification of cap group in delta-lactam-based histone deacetylase (HDAC) inhibitors” (Bioorg Med Chem Lett, 2007).

How the values were obtained:
[1] = biological target: Histone deacetylase; assay: Inhibition of HDAC in HeLa cell lysates; type: protein assay, Homo sapiens
[2] = system: PC-3; assay: Growth inhibition of human PC3 cells by SRB assay; type: functional
[3] = system: ACHN; assay: Growth inhibition of human ACHN cells by SRB assay; type: functional
[4] = system: HCT-15; assay: Growth inhibition of human HCT15 cells by SRB assay; type: functional
[5] = system: MDA-MB-231; assay: Growth inhibition of human MDA-MB-231 cells by SRB assay; type: functional
[6] = system: NUGC-3; assay: Growth inhibition of human NUGC3 cells by SRB assay; type: functional
[7] = system: MDA-MB-231; assay: Antitumor activity against MDA-MB-231 cells xenografted BALB/c nude mouse at 30 mg/kg, ip for 15 days; type: functional, Homo sapiens; conditions: MDA-MB-231, ip, 360 h, route intraperitoneal
[8] = system: MDA-MB-231; assay: Antitumor activity against MDA-MB-231 cells xenografted BALB/c nude mouse assessed as body weight at 30 mg/kg, ip for 15 days; type: functional, Homo sapiens; conditions: route intraperitoneal
Summary of the method: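 Nude mice carrying MDA-MB-231 human breast xenografts were dosed once daily by intraperitoneal injection at 30 mg/kg. Dosing began once tumours reached 50–60 mm³.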

[9] = biological target: Histone deacetylase (Homo sapiens) (UniProt Q13547+O15379+Q9UBN7+Q92769+Q9UQL6+Q8WUI4+Q9BY41+Q96DB2+P56524+Q9UKV0+Q969S8); conditions: HeLa

| Structure (SMILES) | IC50 [1] [µM] | GI50 [2] [µM] | GI50 [3] [µM] | GI50 [4] [µM] | GI50 [5] [µM] | GI50 [6] [µM] | inhibition in vivo at 30 mg/kg [7] [%] | Activity [8] [%] | IC50 [9] [µM] |
| --- | --- | --- | --- | --- | --- | --- | --- | --- | --- |
| Cc1cccc(CN2CCC=C(CCC(=O)NO)C2=O)c1 | 1.9 | > 10 | 4.38 | > 10 | 8.12 |  |  |  |  |
| O=C(CCC1=CCCN(CCCc2ccc3ccccc3c2)C1=O)NO | 0.03 | 0.3 | 0.46 | 0.53 | 0.56 | 0.79 |  |  |  |
| O=C(CCC1=CCCN(CCCCc2ccc(-c3ccccc3)cc2)C1=O)NO | 0.2 | 2.95 | 2.67 | 4.56 | 1.28 | 4.2 |  |  |  |
| O=C(CCC1=CCCN(Cc2ccc(Br)cc2)C1=O)NO | 0.45 | 3.15 | 2.48 | 1.72 | 1.63 |  |  |  |  |
| O=C(CCC1=CCCN(Cc2ccc(F)cc2)C1=O)NO | 0.56 |  |  | 9.96 |  |  |  |  |  |
| O=C(CCC1=CCCN(CCc2ccc3ccccc3c2)C1=O)NO | 0.037 | 0.61 | 1.18 | 1.16 | 0.28 | 0.37 | 51 | 94 |  |
| O=C(CCCCCCC(=O)Nc1ccccc1)NO [VORINOSTAT] |  |  | 2.22 |  |  |  |  | 100 |  |
| O=C(CCC1=CCCN(CCc2ccc(-c3ccccc3)cc2)C1=O)NO | 0.23 | 0.53 | 1.18 | 1 | 0.28 | 1.65 |  |  |  |
| O=C(CCC1=CCCN(Cc2ccc(NC(=O)c3ccccc3)cc2)C1=O)NO | 0.51 | > 10 | > 10 | > 10 | 6.03 | > 10 |  |  |  |
| COc1ccccc1CN1CCC=C(CCC(=O)NO)C1=O | 0.86 | > 10 | > 10 | > 10 | > 10 |  |  |  |  |
| COc1ccc(CN2CCC=C(CCC(=O)NO)C2=O)cc1 | 0.44 | 7.08 | 1.67 | 6.89 | 3.86 |  |  |  |  |
| O=C(CCC1=CCCN(Cc2ccc([N+](=O)[O-])cc2)C1=O)NO | 0.23 | 3.01 | 5.21 | > 10 | 0.47 | 1.11 |  |  |  |
| COc1cccc(CN2CCC=C(CCC(=O)NO)C2=O)c1 | 1.94 | > 10 | 7.6 | 9.03 | 3.92 |  |  |  |  |
| O=C(CCC1=CCCN(CCCCc2cccc3ccccc23)C1=O)NO | 0.11 | 1.69 | 1.82 | 1.67 | 1.47 | 2.01 |  |  |  |
| O=C(CCC1=CCCN(Cc2ccc3ccccc3c2)C1=O)NO |  |  |  |  |  |  |  |  | > 10 |
| O=C(CCC1=CCCN(CCCc2ccc(-c3ccccc3)cc2)C1=O)NO | 0.27 | 3.23 | 2.49 | 3.19 | 1.04 | 3.7 |  |  |  |
| CC(=O)Nc1ccc(CN2CCC=C(CCC(=O)NO)C2=O)cc1 | 0.82 | > 10 |  |  |  |  |  |  |  |
| Cc1ccc(S(=O)(=O)Nc2ccc(CN3CCC=C(CCC(=O)NO)C3=O)cc2)cc1 | 0.59 | 1.8 | 0.37 | > 10 | 0.56 |  |  |  |  |
| O=C(CCC1=CCCN(CCc2cccc3ccccc23)C1=O)NO | 0.32 | 2.58 | 6.62 | 5.43 | 2.53 | 3.26 |  |  |  |
| Cc1ccc(CN2CCC=C(CCC(=O)NO)C2=O)cc1 | 2.1 | 8.1 | 5 | 8.51 | 1.43 |  |  |  |  |
| Cc1ccccc1CN1CCC=C(CCC(=O)NO)C1=O | 2.97 | > 10 | > 10 | > 10 | 4.92 |  |  |  |  |
